Results: ChEMBL document CHEMBL1141640, “Cyclic guanidines as dual 5-HT5A/5-HT7 receptor ligands: optimising brain penetration” (Bioorg Med Chem Lett, 2008)

Legend:
[1] = target: T1, 5-hydroxytryptamine receptor 5A (Homo sapiens, UniProt P47898); assay: Binding affinity to human 5HT5A receptor
[2] = Distribution coefficient, log D of the compound; format: physicochemical; conditions: octanol/water
Summary of the method: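 Lipophilicity reported as log D at pH 7.4 (log D7.4), measured alongside the guanidine pKa.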

[3] = Dissociation constant, pKa of the compound; format: physicochemical
[4] = target: T2, 5-hydroxytryptamine receptor 1D (Homo sapiens, UniProt P28221); assay: Binding affinity to human 5HT1D receptor
T2 sequence (P28221 whole entry): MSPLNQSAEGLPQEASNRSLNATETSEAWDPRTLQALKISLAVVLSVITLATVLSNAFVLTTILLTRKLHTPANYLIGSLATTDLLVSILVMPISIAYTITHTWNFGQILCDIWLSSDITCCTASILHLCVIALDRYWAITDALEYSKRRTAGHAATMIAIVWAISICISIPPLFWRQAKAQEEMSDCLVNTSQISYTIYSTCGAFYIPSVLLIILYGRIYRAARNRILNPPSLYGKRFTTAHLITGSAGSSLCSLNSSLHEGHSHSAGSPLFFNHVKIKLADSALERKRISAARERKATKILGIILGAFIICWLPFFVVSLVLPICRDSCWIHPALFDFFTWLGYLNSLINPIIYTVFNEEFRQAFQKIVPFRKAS

[5] = target: 5-hydroxytryptamine receptor 7 (Homo sapiens, UniProt P34969); assay: Binding affinity to human 5HT7 receptor
Chain of 5-hydroxytryptamine receptor 7 (P34969 whole entry): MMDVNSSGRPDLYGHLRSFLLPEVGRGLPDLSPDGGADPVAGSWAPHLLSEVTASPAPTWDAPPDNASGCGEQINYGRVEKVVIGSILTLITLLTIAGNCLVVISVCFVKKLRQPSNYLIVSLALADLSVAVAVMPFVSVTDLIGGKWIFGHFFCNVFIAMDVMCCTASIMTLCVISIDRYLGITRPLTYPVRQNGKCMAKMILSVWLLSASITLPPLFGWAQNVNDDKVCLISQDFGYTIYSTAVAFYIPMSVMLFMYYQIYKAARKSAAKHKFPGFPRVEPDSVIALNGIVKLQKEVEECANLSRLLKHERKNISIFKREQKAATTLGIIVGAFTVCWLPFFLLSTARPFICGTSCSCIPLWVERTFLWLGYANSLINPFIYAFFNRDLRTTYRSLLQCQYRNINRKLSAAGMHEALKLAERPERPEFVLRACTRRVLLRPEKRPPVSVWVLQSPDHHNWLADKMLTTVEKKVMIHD

[6] = target: 5-hydroxytryptamine receptor 5A (Rattus norvegicus, UniProt P35364); assay: Binding affinity to rat 5HT5A receptor
Chain of 5-hydroxytryptamine receptor 5A (Rattus norvegicus, UniProt P35364) (P35364 whole entry): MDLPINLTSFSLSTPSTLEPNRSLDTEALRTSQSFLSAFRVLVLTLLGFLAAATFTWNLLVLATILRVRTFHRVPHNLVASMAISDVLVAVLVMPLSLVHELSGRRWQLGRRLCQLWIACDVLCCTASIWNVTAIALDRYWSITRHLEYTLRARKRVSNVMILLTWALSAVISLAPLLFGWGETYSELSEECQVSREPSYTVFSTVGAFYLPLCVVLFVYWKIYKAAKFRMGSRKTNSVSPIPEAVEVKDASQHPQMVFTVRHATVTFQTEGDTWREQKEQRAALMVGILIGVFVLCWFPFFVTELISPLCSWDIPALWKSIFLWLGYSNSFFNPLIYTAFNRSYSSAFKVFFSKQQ

[7] = target: 5-hydroxytryptamine receptor 2A (Homo sapiens, UniProt P28223); assay: Binding affinity to human 5HT2A receptor
Chain of 5-hydroxytryptamine receptor 2A (P28223 whole entry): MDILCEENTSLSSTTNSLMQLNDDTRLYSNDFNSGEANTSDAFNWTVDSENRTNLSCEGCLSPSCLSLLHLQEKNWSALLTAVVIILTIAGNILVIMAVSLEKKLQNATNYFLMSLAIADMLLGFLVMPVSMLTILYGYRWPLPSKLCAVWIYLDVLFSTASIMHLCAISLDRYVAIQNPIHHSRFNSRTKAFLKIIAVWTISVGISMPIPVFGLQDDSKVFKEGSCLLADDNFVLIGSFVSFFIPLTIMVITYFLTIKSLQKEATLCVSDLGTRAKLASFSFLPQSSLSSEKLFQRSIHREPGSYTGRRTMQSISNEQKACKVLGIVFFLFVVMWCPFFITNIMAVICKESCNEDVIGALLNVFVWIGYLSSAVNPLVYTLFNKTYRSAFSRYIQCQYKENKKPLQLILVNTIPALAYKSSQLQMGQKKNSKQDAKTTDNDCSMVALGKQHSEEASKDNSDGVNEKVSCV

[8] = target: T3, 5-hydroxytryptamine receptor 1A (Homo sapiens, UniProt P08908); assay: Binding affinity to human 5HT1A receptor
T3 sequence (P08908 whole entry): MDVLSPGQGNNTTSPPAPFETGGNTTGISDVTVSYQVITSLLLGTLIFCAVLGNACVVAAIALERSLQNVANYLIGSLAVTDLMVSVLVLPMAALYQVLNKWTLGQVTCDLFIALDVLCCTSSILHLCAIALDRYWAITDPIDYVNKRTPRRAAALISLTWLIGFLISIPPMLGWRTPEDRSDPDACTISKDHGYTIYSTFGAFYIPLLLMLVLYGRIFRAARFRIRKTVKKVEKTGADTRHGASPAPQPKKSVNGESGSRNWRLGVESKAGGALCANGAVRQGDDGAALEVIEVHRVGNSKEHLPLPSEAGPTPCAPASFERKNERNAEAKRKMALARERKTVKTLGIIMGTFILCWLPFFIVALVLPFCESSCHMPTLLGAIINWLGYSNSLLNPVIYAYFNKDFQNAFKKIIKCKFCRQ

[9] = target: 5-hydroxytryptamine receptor 6 (Homo sapiens, UniProt P50406); assay: Binding affinity to human 5HT6 receptor
Chain of 5-hydroxytryptamine receptor 6 (P50406 whole entry): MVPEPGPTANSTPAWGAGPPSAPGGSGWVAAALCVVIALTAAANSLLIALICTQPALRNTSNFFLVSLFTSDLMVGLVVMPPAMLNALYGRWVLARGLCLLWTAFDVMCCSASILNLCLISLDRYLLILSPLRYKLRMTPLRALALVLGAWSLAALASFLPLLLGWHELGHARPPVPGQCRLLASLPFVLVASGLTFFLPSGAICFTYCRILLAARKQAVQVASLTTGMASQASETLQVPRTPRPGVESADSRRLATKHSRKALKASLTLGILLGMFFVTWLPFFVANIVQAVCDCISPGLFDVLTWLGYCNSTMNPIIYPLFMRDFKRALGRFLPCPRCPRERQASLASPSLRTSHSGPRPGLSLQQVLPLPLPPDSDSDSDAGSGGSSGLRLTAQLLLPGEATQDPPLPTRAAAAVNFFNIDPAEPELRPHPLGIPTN

[10] = target: T4, 5-hydroxytryptamine receptor 2C (Homo sapiens, UniProt P28335); assay: Binding affinity to human 5HT2C receptor
T4 sequence (P28335 whole entry): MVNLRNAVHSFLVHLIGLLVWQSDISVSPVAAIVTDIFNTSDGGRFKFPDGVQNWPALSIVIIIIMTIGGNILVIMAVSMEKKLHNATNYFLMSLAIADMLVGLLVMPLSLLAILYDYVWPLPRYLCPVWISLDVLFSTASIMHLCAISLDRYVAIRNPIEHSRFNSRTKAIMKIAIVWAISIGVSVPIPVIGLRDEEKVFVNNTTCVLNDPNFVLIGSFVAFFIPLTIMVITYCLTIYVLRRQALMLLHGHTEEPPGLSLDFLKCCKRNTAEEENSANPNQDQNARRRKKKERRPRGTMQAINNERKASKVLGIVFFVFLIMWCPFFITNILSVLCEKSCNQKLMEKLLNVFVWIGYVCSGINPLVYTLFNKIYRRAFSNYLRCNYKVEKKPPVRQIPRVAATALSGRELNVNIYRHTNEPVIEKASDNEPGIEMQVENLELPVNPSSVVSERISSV

[11] = Volume of distribution at steady state in mouse at 5 mg/kg, iv; format: ADME, organism-based; design: dose 5 mg/kg, route intravenous; conditions: in vivo, read-out: Vdss
[12] = Tmax in mouse at 10 mg/kg, po; format: ADME, organism-based; design: dose 10 mg/kg, route oral; conditions: in vivo
[13] = Half life in mouse at 5 mg/kg, iv; format: ADME, organism-based; design: dose 5 mg/kg, route intravenous; conditions: in vivo
[14] = Cmax in mouse at 10 mg/kg, po; format: ADME, organism-based; design: dose 10 mg/kg, route oral; conditions: in vivo
[15] = Clearance in mouse at 5 mg/kg, iv; format: ADME, organism-based; design: dose 5 mg/kg, route intravenous; conditions: in vivo
[16] = Oral bioavailability in mouse at 10 mg/kg; format: ADME, organism-based; conditions: in vivo
[17] = target: T1, 5-hydroxytryptamine receptor 5A; assay: Antagonist activity at human 5HT5A receptor by [35S]GTP-gamma-S binding assay; format: functional; conditions: read-out: pA2 (converted)
Summary of the method: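 Functional antagonism at human 5-HT5A receptor measured by [35S]GTPγS binding; potency reported as pA2.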

[18] = Selectivity for human 5HT5A receptor over 5HT3 receptor
[19] = target: T4, 5-hydroxytryptamine receptor 2C; assay: Binding affinity to 5HT2C receptor
[20] = Selectivity for human 5HT5A receptor over 5HT6 receptor
Histamine H1 receptor = Histamine H1 receptor (Homo sapiens, UniProt P35367); assay: Binding affinity to histamine H1 receptor
Chain of Histamine H1 receptor (P35367 whole entry): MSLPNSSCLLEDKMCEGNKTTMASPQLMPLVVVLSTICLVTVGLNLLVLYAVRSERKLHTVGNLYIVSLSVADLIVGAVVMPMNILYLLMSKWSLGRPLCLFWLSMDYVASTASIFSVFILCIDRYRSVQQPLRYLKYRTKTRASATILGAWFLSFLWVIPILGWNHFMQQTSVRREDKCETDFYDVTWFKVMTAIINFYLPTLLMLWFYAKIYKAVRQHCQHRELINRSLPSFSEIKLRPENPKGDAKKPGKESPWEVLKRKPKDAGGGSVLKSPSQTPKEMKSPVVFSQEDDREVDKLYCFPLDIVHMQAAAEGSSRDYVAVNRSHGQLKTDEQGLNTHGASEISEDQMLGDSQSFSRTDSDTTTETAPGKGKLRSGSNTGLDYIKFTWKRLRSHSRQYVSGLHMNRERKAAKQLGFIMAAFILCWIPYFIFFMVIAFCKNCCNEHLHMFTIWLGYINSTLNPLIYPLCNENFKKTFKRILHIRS

[21] = target: T3, 5-hydroxytryptamine receptor 1A; assay: Binding affinity to 5HT1A receptor
[22] = target: T2, 5-hydroxytryptamine receptor 1D; assay: Binding affinity to 5HT1D receptor
[23] = Selectivity for human 5HT5A receptor over 5HT2A receptor
[24] = Ratio of drug level in brain to plasma in mouse at 6.6 mg/kg, po; format: ADME, organism-based; design: dose 6.6 mg/kg, route oral
Summary of the method: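 Mouse pharmacokinetic study with a single oral (po) dose of 6.6 mg/kg. Drug levels were measured in brain and in plasma, and the brain/plasma ratio was taken from these.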

Brain = assay: Drug level in mouse brain at 6.6 mg/kg, po; format: ADME, organism-based; design: dose 6.6 mg/kg, route oral; conditions: in vivo, read-out: Drug uptake
[25] = Cmax in mouse at 6.6 mg/kg, po; format: ADME, organism-based; design: dose 6.6 mg/kg, route oral; conditions: in vivo
[26] = Tmax in mouse at 6.6 mg/kg, po; format: ADME, organism-based; design: dose 6.6 mg/kg, route oral; conditions: in vivo
[27] = Oral bioavailability in mouse at 6.6 mg/kg; format: ADME, organism-based; conditions: in vivo

T1 sequence (P47898 whole entry): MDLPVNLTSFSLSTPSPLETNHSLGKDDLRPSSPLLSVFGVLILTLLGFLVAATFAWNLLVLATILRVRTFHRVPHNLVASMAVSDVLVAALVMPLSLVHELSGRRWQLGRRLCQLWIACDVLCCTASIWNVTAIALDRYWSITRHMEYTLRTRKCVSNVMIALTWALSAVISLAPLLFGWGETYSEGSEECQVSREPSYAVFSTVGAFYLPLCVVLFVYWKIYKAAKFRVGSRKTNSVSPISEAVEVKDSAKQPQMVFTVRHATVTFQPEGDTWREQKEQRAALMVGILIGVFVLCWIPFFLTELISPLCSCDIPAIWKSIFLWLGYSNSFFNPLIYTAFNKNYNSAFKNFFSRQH

Work on `CC1NC(NCC2COCCO2)=Nc2ccccc21` (stereo not given) yielded a Ki ([1]; read-out: Ki) of 96 nM and a logD [2] of -0.8.

`CC1NC(NCC(F)F)=Nc2ccccc21` (stereo not given) gave a Ki ([1]; read-out: Ki) of 87 nM, a logD [2] of -0.2 and a pKa [3] of 9.7.

With `C[C@@H]1NC(NCC(F)F)=Nc2cccc(Cl)c21` the Ki [4] was 1440 nM, the Ki [5] was 24.8 nM and the Ki [6] was 2.9 nM. The Ki [7] was 491 nM, the Ki [8] was 56 nM and the Ki [9] was 4480 nM. For the same compound, the Ki ([1]; read-out: Ki) was 6.8 nM and the Ki [10] was 352 nM.

Work on `CC1NC(NCCF)=Nc2ccccc21` (stereo not given) yielded a Ki ([1]; read-out: Ki) of 397 nM.

Work on `CC1NC(NC2CCCCN(C)C2=O)=Nc2ccccc21` (stereo not given) yielded a Ki ([1]; read-out: Ki) of 279 nM and a logD [2] of -0.1.

In the case of `C[C@H]1NC(NCC(F)F)=Nc2cccc(Cl)c21`, the Ki ([1]; read-out: Ki) is reported as 1470 nM.

For `CC1NC(N)=Nc2cccc(Cl)c21` (stereo not given), the Vd [11] was 9 L/kg, the Tmax [12] was 0.75 h and the half-life [13] was 4 h. For the same compound, the Cmax [14] was 660 ng/mL, the clearance [15] was 30 mL/min/kg and the Ki ([1]; read-out: Log Ki (converted)) was 5.01 nM. The logD [2] was 0, the bioavailability [16] was 59% and the Kb [17] was 3.16 nM. It also gave a pKa [3] of 9.9.

Work on `CC1NC(N)=Nc2ccccc21` (stereo not given) yielded a logD [2] of -1.4 and a pKa [3] of 10.5.

For `CC1NC(NC2CCC2)=Nc2ccccc21` (stereo not given), the Ki ([1]; read-out: Ki) was 122 nM and the logD [2] was -0.6.

For `CC1NC(NCCC2CCCCC2)=Nc2ccccc21` (stereo not given), the Ki ([1]; read-out: Ki) was 124 nM and the logD [2] was 1.3.

`CCCCNC1=Nc2ccccc2C(C)N1` (stereo not given) gave a Ki ([1]; read-out: Ki) of 189 nM, a logD [2] of -0.3 and a pKa [3] of 10.7.

`CC1NC(NCC(F)F)=Nc2ccc(Cl)c(Cl)c21` (stereo not given) showed a Ki [5] of 23.3 nM, a Selectivity ratio [18] of over 30 and a Ki [19] of 162 nM. The Selectivity ratio [20] was over 30, the Ki (Histamine H1 receptor) was 18.3 nM and the Ki [21] was 124 nM. The Ki [22] was 630 nM, the logD [2] was 2.7 and the pKa [3] was 8.5. For the same compound, the Selectivity ratio [23] was over 30.

Work on `CC1NC(NCC(F)F)=Nc2cccc(Cl)c21` (stereo not given) yielded a Kp [24] of 4, a Ki [5] of 33.3 nM and a Vd [11] of 3.6 L/kg. It also gave a Selectivity ratio [18] of over 30, a Ki [19] of 401 nM and a concentration (Brain) of over 1000 nM. For the same compound, the half-life [13] was 1.4 h, the clearance [15] was 31 mL/min/kg and the Selectivity ratio [20] was over 30. For the same compound, the Cmax [25] was 740 ng/mL, the Tmax [26] was 0.25 h and the Ki [21] was 85 nM. The Ki [22] was 1370 nM, the bioavailability [27] was 36% and the logD [2] was 1.5. For the same compound, the Kb [17] was 38.9 nM, the pKa [3] was 8.9 and the Selectivity ratio [23] was over 30.

Compound `COc1cccc2c1N=C(NCC(F)F)NC2C` (stereo not given) has a Ki [5] of 38.9 nM, a Selectivity ratio [18] of over 30 and a Ki [19] of 1660 nM. The Selectivity ratio [20] was over 30, the Ki [21] was 53 nM and the Ki [22] was 747 nM. It also gave a logD [2] of -0.5, a pKa [3] of 10.2 and a Selectivity ratio [23] of over 30.

`CC1NC(NCC2COc3ccccc3O2)=Nc2ccccc21` (stereo not given) showed a Ki ([1]; read-out: Ki) of 37 nM and a logD [2] of 1.
